Data published in ChEMBL document CHEMBL3228003, “Synthesis of angiotensin II analogues by incorporating beta-homotyrosine or beta-homoisoleucine residues” (J Med Chem, 1979).

Tests used:
[1] = Stability of the compound assessed as microsomal leucine aminopeptidase (unknown origin)-mediated liberation of sarcosine, arginine and valine after 2 hrs by TLC analysis; format: ADME, Homo sapiens
In short: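 Peptide (2 mg) in 0.4 mL of 0.5 mol Tris, pH 8.5, plus 0.1 mL of 0.025 mol MnCl2, was incubated at 37 °C with 0.2 mg of microsomal leucine aminopeptidase (25 units/1.83 mg). Acetic acid was added and the mixture lyophilized. Liberated amino acids were detected by TLC and amino acid analysis.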

Rattus norvegicus [2] = organism: Rattus norvegicus; experiment: Effect on pressor activity in vagotomized and ganglion-blocked rat assessed as duration of action; format: functional
In short: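 Single-injection pressor test in vagotomized, ganglion-blocked rats. Duration of action runs from peptide injection until blood pressure returns to control values.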

Rattus norvegicus [3] = organism: Rattus norvegicus; experiment: Effect on pressor activity in vagotomized and ganglion-blocked rat relative to angiotensin 2; format: functional
In short: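 Pressor response was measured in vagotomized, ganglion-blocked rats by the single-injection procedure. Activity is expressed as a percentage of the pressor activity of angiotensin II, with n injections per value.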

Rattus norvegicus [4] = organism: Rattus norvegicus; experiment: Effect on pressor activity in vagotomized and ganglion-blocked rat assessed as duration of action relative to angiotensin 2; format: functional
In short: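 Vagotomized, ganglion-blocked rats received single injections. Duration of action, timed from injection until blood pressure returns to control levels, is compared against an equipressor dose of angiotensin II given by the same procedure.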

[5] = Stability of the compound assessed as beef pancreas alpha-chymotrypsin-mediated drug degradation up to 3 hrs by TLC analysis; format: ADME, Bos taurus; conditions: cattle, isolated protein
In short: (§1)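 Peptide (5 mg) in 0.5 mL of 0.1 mol ammonium acetate buffer, pH 7.5, was incubated at 37 °C with 0.4 mg of thrice-crystallized bovine pancreatic α-chymotrypsin suspended in buffer. The reaction was stopped with acetic acid, the mixture lyophilized, and fragments checked by TLC on cellulose in suitable solvents.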

[6] = Stability of the compound assessed as microsomal leucine aminopeptidase (unknown origin)-mediated liberation of aspartic acid from position 1 after 5 mins by TLC analysis
[7] = Stability of the compound assessed as beef pancreas alpha-chymotrypsin-mediated drug degradation into 2 tetrapeptides after 15 to 20 mins by TLC analysis; format: ADME, Bos taurus; conditions: cattle, isolated protein; in short: as §1

Structure (SMILES) | Stability [1] | Stability [5] | Stability [6] | Stability [7] | Time (Rattus norvegicus [2]) [min] | Activity (Rattus norvegicus [3]) [%] | Time (Rattus norvegicus [4]) [min]
CC[C@H](C)[C@@H](CC(=O)N[C@@H](Cc1cnc[nH]1)C(=O)N1CCC[C@H]1C(=O)N[C@@H](Cc1ccccc1)C(=O)O)NC(=O)[C@H](Cc1ccc(O)cc1)NC(=O)[C@@H](NC(=O)[C@H](CCCNC(=N)N)NC(=O)[C@@H](N)CC(=O)O)C(C)C |  | Stable | Unstable |  | 6.7 | 2.82 | 6.3
CC[C@H](C)[C@@H](CC(=O)N[C@@H](Cc1cnc[nH]1)C(=O)N1CCC[C@H]1C(=O)N[C@@H](Cc1ccccc1)C(=O)O)NC(=O)[C@H](Cc1ccc(O)cc1)NC(=O)[C@@H](NC(=O)[C@H](CCCNC(=N)N)NC(=O)CNC)C(C)C | Stable | Stable |  |  | 4.7 | 29.2 | 5.3
CC[C@H](C)[C@H](NC(=O)[C@H](Cc1ccc(O)cc1)NC(=O)[C@@H](NC(=O)[C@H](CCCNC(=N)N)NC(=O)[C@@H](N)CC(=O)O)C(C)C)C(=O)N[C@@H](Cc1cnc[nH]1)C(=O)N1CCC[C@H]1C(=O)N[C@@H](Cc1ccccc1)C(=O)O [ANGIOTENSIN II] |  |  | Unstable | Unstable |  |  | 

Continued, in another order:

Stability [1] | Stability [5] | Stability [6] | Stability [7] | Structure (SMILES) | Time (Rattus norvegicus [2]) [min] | Activity (Rattus norvegicus [3]) [%] | Time (Rattus norvegicus [4]) [min]
Stable |  |  |  | CC[C@H](C)[C@H](NC(=O)[C@H](Cc1ccc(O)cc1)NC(=O)[C@@H](NC(=O)[C@H](CCCNC(=N)N)NC(=O)CNC)C(C)C)C(=O)N[C@@H](Cc1cnc[nH]1)C(=O)N1CCC[C@H]1C(=O)N[C@@H](Cc1ccccc1)C(=O)O |  |  | 
Stable | Stable |  |  | CC[C@H](C)[C@H](NC(=O)C[C@H](Cc1ccc(O)cc1)NC(=O)[C@@H](NC(=O)[C@H](CCCNC(=N)N)NC(=O)CNC)C(C)C)C(=O)N[C@@H](Cc1cnc[nH]1)C(=O)N1CCC[C@H]1C(=O)N[C@@H](Cc1ccccc1)C(=O)O | 5.5 | 1.98 | 5.2
